Results taken from ChEMBL document CHEMBL4376860, “Discovery of Novel Dual Poly(ADP-ribose)polymerase and Phosphoinositide 3-Kinase Inhibitors as a Promising Strategy for Cancer Therapy” (J Med Chem, 2020).
pIC50: −log10 of the molar value. Calls of active or inactive are those of the source. No cut-off for these calls is given here.

What was measured:
MDA-MB-468 [1] = test: Antitumor activity against human MDA-MB-468 cells xenografted in BALB/c mouse assessed as tumor growth inhibition at 50 mg/kg, ip administered every 2 days for 34 days and measured at 2 days interval during compound dosing relative to control; assay type: functional; details: MDA-MB-468, ip, read-out: TGI
MDA-MB-468 [2] = test: Activation of ERK in human MDA-MB-468 cells assessed as increase in ERK autophosphorylation at T202 residue at 1 uM measured after 6 to 72 hrs by Western blot analysis; assay type: cell-based
How it was run: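 MDA-MB-468 cells seeded in six-well plates, incubated overnight, then treated for 6 h, with 1‰ (v/v) DMSO medium as control. Lysates cleared at 4 °C, protein quantified by BCA, resolved by 8-12% SDS-PAGE and transferred to PVDF. Membranes blocked in 5% BSA/TBST, probed with primary antibodies (pERK-Thr202, total ERK, cleaved PARP, β-actin) and HRP secondary. ECL detection, band densitometry.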

MDA-MB-468 [3] = test: Induction of apoptosis in human MDA-MB-468 cells xenografted in BALB/c mouse assessed as increase in cleaved PARP expression at 50 mg/kg, ip administered every 2 days for 34 days measured post last dose by Western blot analysis; assay type: functional, organism-based
MDA-MB-231 = test: Potency index, ratio of BKM120 IC50 to test compound IC50 for antiproliferative activity against human MDA-MB-231 cells; assay type: functional
[4] = biological target: Phosphatidylinositol 4,5-bisphosphate 3-kinase catalytic subunit alpha isoform (Homo sapiens, UniProt P42336); test: Inhibition of PI3Kalpha (unknown origin) using PIP2 as substrate measured after 1 hr by ADP-glo plus luminescence assay
Chain of Phosphatidylinositol 4,5-bisphosphate 3-kinase catalytic subunit alpha isoform (P42336 whole entry, canonical isoform): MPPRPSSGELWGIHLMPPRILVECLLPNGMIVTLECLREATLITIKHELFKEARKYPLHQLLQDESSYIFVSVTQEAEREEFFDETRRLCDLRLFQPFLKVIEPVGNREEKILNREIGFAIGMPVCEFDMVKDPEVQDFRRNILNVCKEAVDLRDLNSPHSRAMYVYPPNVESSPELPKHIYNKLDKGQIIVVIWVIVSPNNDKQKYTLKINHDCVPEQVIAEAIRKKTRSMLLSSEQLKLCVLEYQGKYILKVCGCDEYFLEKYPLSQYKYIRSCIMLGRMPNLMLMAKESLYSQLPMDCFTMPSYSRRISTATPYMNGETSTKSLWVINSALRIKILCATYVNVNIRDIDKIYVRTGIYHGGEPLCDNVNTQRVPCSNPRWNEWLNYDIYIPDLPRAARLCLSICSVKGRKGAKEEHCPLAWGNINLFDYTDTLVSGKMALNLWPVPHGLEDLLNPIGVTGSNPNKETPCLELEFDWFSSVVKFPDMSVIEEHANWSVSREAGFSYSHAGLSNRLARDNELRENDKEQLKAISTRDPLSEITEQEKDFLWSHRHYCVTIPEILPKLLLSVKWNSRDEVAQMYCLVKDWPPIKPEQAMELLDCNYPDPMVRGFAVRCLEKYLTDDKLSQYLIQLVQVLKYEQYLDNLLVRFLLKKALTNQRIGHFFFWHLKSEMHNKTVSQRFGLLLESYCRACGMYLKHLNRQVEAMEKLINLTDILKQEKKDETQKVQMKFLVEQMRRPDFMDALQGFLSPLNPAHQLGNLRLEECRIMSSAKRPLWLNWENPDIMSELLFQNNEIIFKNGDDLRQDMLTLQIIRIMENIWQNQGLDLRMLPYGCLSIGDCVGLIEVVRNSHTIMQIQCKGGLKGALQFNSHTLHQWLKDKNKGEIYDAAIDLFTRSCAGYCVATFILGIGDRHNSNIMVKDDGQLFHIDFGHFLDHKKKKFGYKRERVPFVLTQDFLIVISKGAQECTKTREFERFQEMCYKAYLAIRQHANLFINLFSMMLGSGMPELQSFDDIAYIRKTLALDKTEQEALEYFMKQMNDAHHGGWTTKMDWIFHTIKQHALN

Mus musculus = test: In vivo inhibition of PI3K in BALB/c mouse xenografted with human MDA-MB-468 cells assessed as reduction in AKT phosphorylation at S473 residue at 50 mg/kg, ip administered every 2 days for 34 days measured post-last dose by Western blot analysis; assay type: functional, organism-based
A549 = test: cells; details: Homo sapiens, A549, 168 h, read-out: pIC50 (converted)
MDA-MB-468 [5] = test: Inhibition of PI3K in human MDA-MB-468 cells assessed as reduction in BRCA1 mRNA level at 1 uM in presence of PARP inhibitor olaparib by Trizol reagent-based RT-PCR analysis; assay type: cell-based
How it was run: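 Total RNA from treated MDA-MB-468 cells extracted with TRIzol. BRCA1 or BRCA2 mRNA quantified by real-time PCR with GAPDH as internal control. Results given as fold change relative to the internal control. Mean ± SD of three independent experiments.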

Ramos = test: cells; details: Homo sapiens, 168 h, read-out: pIC50 (converted)
MDA-MB-468 [6] = test: Induction of apoptosis in human MDA-MB-468 cells assessed as viable cells at 1 uM measured after 72 hrs in presence of PARP inhibitor olaparib by Annexin V-FITC/propidium iodide staining based flow cytometry (reference value: 95.2%); assay type: functional; details: MDA-MB-468, 72 h, read-out: Activity
MDA-MB-468 [7] = test: Induction of DNA damage in human MDA-MB-468 cells at 1 uM measured after 72 hrs in presence of PARP inhibitor olaparib by comet assay; assay type: functional, cell-based
How it was run: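 MDA-MB-468 cells treated for 72 h, harvested and run in a neutral comet assay. Ethidium bromide staining after electrophoresis. About 200 cell images per group analysed with CASP. DNA damage scored as tail intensity (percentage DNA in tail) and olive tail moment. Mean ± SD of three independent experiments.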

SW-620 = test: cells; details: Homo sapiens, SW-620, 168 h, read-out: pIC50 (converted)
Jurkat = test: cells; details: Homo sapiens, 168 h, read-out: pIC50 (converted)

Row | SMILES | inhibition in vivo at 50 mg/kg (MDA-MB-468 [1]) [%] | Activity (MDA-MB-468 [2]) | Activity (MDA-MB-468 [3]) | Ratio IC50 (MDA-MB-231) | pIC50 [4] | inhibition (Mus musculus) | IC50 (A549) [µM] | inhibition (MDA-MB-468 [5]) | IC50 (Ramos) [µM] | viability at 1 µM (MDA-MB-468 [6]) [%] | Activity (MDA-MB-468 [7]) | IC50 (SW-620) [µM] | IC50 (Jurkat) [µM]
1 | Nc1cc(C(F)(F)F)c(-c2nc3c(c(N4CCOCC4)n2)CCN(C(=O)c2cc(Cc4n[nH]c(=O)c5ccccc45)ccc2F)C3)cn1 | 73.4 | Active | Active | >=4 | 8.25 | Active | – | – | – | – | – | – | –
2 | Nc1cc(C(F)(F)F)c(-c2cc(N3CCOCC3)nc(N3CCOCC3)n2)cn1 [BUPARLISIB] | – | – | – | – | – | – | 0.646 | Active | 1.17 | 81.5 | Active | 3.24 | 1.29
